According to paper PMC6896334 (Cell reports, 2019):
“And” between values parts separate entries of the source, which are not always exact repeats. Identical values can stand only once.

Key:
Id1 crystals = target: T1, Id1 crystals (Mus musculus, UniProt P20067); assay: Exposure of Id1 crystals to compound; settings: DMSO alone had no such effect
T1 sequence (P20067 51-104): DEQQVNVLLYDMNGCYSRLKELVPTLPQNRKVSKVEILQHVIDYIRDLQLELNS
Procedure, shortened: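 Mouse Id1 (residues 51–104) crystals grown by hanging-drop vapour diffusion at 4°C. Protein at 2.8 mg/mL (20 mM Tris pH 8.0, 0.25 M NaCl, 5 mM DTT) was mixed 1:1 with reservoir of 0.1 M sodium citrate pH 6.5, 0.2 M magnesium acetate and 10% PEG8000.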

HUVECs [1] = assay: HUVEC cell cycle analysis; assay type: cell-based, human; settings: 20 μM, 24 h
Procedure, shortened: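 Cells exposed to test compound or DMSO, then trypsinised, PBS-washed and fixed in 70% ethanol at −20°C. After centrifugation and PBS wash, cells were stained in PI/RNase buffer for 15 min at room temperature. DNA content was analysed by flow cytometry.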

[2] = 14-day toxicity study, i.p. dosing; assay type: in vivo, mouse; settings: mice, 60 mg/kg i.p. bid, 14 days
Procedure, shortened: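 Mice given the test compound or vehicle (70% DMSO in water) i.p. at 60 mg/kg twice daily for 14 consecutive days. They were sacrificed 24 h after the last dose for gross and complete necropsy and clinical pathology. Clinical chemistry covered BUN, creatinine, ALP, ALT, AST, GGT, bilirubin, total protein, albumin, globulin, phosphorus, glucose, cholesterol, calcium, sodium, potassium and chloride.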

HCT116 cells = assay: HCT116 cell viability; assay type: cell-based, human
Procedure, shortened: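 MTT viability: cells seeded at 5000/well and left overnight, then exposed to the test compound for 24 h. MTT (5 mg/mL) was added for 4 h, medium removed and formazan dissolved in DMSO. Absorbance was read at 570 nm.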

[3] = tested on: choroidal neovascularization; assay: Laser-induced choroidal neovascularization; assay type: in vivo, mouse
Procedure, shortened: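 Female C57BL/6 mice aged 4–6 weeks had laser rupture of Bruch's membrane at three sites per eye. Test compounds (1 or 5 µg) or DMSO were given intravitreally. At day 14, choroidal flat mounts were stained with FITC-Griffonia simplicifolia lectin, and CNV area was measured by fluorescence image analysis by an observer masked to group.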

Cyclin D1 = assay: Western blot for Cyclin D1 in HCT116 cells; assay type: cell-based, human; settings: HCT116, 40 μM, 0-48 hours
HUVECs [4] = assay: HUVEC cell growth; assay type: cell-based, human; settings: 20 μM, 5 days
Procedure, shortened: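 HUVECs seeded at 38,000 cells per 24-well well, in triplicate for each time point, with 20 µM test compound or DMSO. Viable cells were counted by trypan blue exclusion on days 1, 3 and 5 after seeding.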

[5] = Pharmacokinetics in serum after i.p. injection; assay type: in vivo, mouse; settings: for mean maximum serum concentration: mice
Procedure, shortened: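 Eight-week-old male BALB/c mice received a single i.p. dose of 30, 50 or 100 mg/kg in 70% DMSO, with another group given 100 mg/kg in 100% DMSO (n = 3 per group). Blood was drawn at 30 min, 1, 3, 6 and 24 h. […] was quantified by a validated LC-MS protocol.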

Water solubility = assay type: physicochemical
E47-ID1 cellular complex = target: T2, E47-ID1 cellular complex (Homo sapiens, UniProt P41134); assay: Immunoprecipitation of endogenous ID1 and E47 in HCT116 cells; assay type: cell-based; settings: HCT116, 60 μM, 1 h
T2 sequence (P41134 1-155): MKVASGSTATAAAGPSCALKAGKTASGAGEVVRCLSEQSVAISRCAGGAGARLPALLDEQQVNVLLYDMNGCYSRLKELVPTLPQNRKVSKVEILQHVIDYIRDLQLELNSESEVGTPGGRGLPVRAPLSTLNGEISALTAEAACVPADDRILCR
Procedure, shortened: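 HCT116 cells were exposed for 1 h and lysed in NP40 or RIPA buffer with phosphatase/protease inhibitors, then cleared 15 min at 15,000 rpm, 4°C. Lysates were immunoprecipitated overnight at 4°C with anti-ID1 or anti-E2A plus protein G/A beads, washed four times and eluted in SDS sample buffer. SDS-PAGE/PVDF blots (5% milk in TBS-0.1% Tween20) were probed for ID1 (1:500) or E2A (1:1000), alongside whole-cell lysate blots.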

ID1, ID2, ID3, and ID4 = assay: Western blot for ID proteins in HCT116 cells; assay type: cell-based, human; settings: HCT116, 40 μM, 0-48 hours

CCC(=O)N(CCC(c1ccc2c(c1)OCO2)c1ccccc1OC)Cc1ccccc1 (centres unmarked) [AGX51, N-(3-(benzo[d][1,3]dioxol-5-yl)-3-(2-methoxyphenyl)propyl)-N-benzylpropionamide]
effect on Id1 crystals (Id1 crystals): the crystals melted
cell cycle effect (HUVECs [1]): G0/G1 growth arrest
clinical chemistry parameters and hematology [2]: within normal limits
gross necropsy and histopathological evaluation of all major organs [2]: No abnormal findings
mortality or morbidity [2]: no mortality or morbidity was observed
weight loss [2]: no significant weight loss
cell viability (MTT) (HCT116 cells; HCT116, 40 μM, 24 hours): reduced cell viability
IC50 (HCT116 cells; Homo sapiens, HCT-116, 24 h): 22.3 µM
area of CNV ([3]; intravitreal 5 μg on days 1 and 7, day 14, p < 0.05): effective at significantly reducing CNV
area of CNV ([3]; twice-daily i.p. injections ~30 mg/kg (500 μg), 14 days, vs vehicle, p < 0.05): significantly reduced CNV
area of CNV ([3]; two intravitreal injections of 10 μg 1 week apart, day 14, vs vehicle, p < 0.05): significantly suppressed CNV
Cyclin D1 levels (Cyclin D1): reduction in Cyclin D1 levels
cell viability / growth (HUVECs [4]): reduced cell viability
half-life ([5]; male, BALB/c, mouse, serum, ip): ~3 h
mean maximum serum concentration ([5]; i.p. 30 mg/kg in 70% DMSO, 30 mg/kg): 1.1 μg/mL and 2.7 μM
mean maximum serum concentration ([5]; i.p. 50 mg/kg in 70% DMSO, 50 mg/kg): 1.6 μg/mL and 4 μM
mean maximum serum concentration ([5]; i.p. 100 mg/kg in 70% DMSO, compared with lower doses): not increased further
water solubility (Water solubility): water insoluble
levels of co-precipitated E47 / ID1 (E47-ID1 cellular complex): markedly reduced the levels of the co-precipitated proteins
ID1, ID2, ID3 and ID4 protein levels (ID1, ID2, ID3, and ID4): reduced levels of ID1, ID2, ID3, and ID4
